Measurements from ChEMBL document CHEMBL2010694, “Indolyl and dihydroindolyl N-glycinamides as potent and in vivo active NPY5 antagonists” (Bioorg Med Chem Lett, 2012).
In brackets after ≈: the same amount, converted by molar mass. Activity calls are given as the source filed them. The rule behind the calls is not given here.

How the values were obtained:
[1] = biological target: T1, Neuropeptide Y receptor type 5 (Homo sapiens, UniProt Q15761); assay: Displacement of [125I]peptide YY from human NPY5 receptor
T1 sequence (Q15761 whole entry): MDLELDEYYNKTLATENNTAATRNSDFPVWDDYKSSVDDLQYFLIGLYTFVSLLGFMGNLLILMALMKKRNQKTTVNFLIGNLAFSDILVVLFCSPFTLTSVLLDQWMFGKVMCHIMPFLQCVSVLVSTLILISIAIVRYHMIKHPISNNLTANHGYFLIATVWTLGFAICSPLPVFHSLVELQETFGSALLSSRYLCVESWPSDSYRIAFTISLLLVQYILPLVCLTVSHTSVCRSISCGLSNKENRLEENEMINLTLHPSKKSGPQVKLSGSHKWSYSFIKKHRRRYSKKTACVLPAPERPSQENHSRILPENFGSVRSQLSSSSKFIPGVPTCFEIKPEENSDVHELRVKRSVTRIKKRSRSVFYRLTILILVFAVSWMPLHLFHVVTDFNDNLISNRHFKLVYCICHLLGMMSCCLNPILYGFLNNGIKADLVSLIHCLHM

Liver microsomes [2] = assay: Intrinsic clearance in human liver microsomes at 1 uM by LC/MS analysis; type: ADME, Microsome
Method in brief: (§1)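 Compound incubated with human or rat liver microsomes; reaction quenched with acetonitrile, centrifuged, and remaining drug in supernatant measured by LC/MS to estimate T1/2, from which intrinsic clearance was derived.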

Liver microsomes [3] = assay: Intrinsic clearance in rat liver microsomes at 1 uM by LC/MS analysis; type: ADME, Microsome; method in brief: as §1
Brain = assay: Drug uptake in Sprague-Dawley rat brain at 10 mg/kg, po by LC-MS/MS analysis; type: ADME, organism-based; parameters: dose 10 mg/kg, route oral; conditions: in vivo, read-out: Drug uptake
Method in brief: (§2)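 Male Sprague-Dawley rats (300–350 g), femoral artery cannulated; single 10 mg/kg oral dose in an appropriate vehicle, N = 3. Blood taken predose, 1, 2 and 4 h; brains then collected and stored at -80 °C. Equal portions of plasma or homogenized brain from the three rats pooled per time point, protein precipitated, quantified by LC/MS/MS.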

Plasma = assay: Plasma concentration in Sprague-Dawley rat at 10 mg/kg, po by LC-MS/MS analysis; type: ADME, organism-based; parameters: dose 10 mg/kg, route oral; conditions: in vivo; method in brief: as §2
MDR [4] = assay: Apparent permeability from apical to basolateral side in MDCK cells expressing MDR; type: ADME, cell-based, Canis lupus familiaris; conditions: dog, MDCK-MDR1
Method in brief: (§3)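 Bidirectional permeability (A–B and B–A) across a Pgp-overexpressing mdr-MDCK cell monolayer; efflux ratio derived from the two Papp values, given in 10^-6 cm/s.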

MDR [5] = assay: Apparent permeability from basolateral to apical side in MDCK cells expressing MDR; type: ADME, cell-based, Canis lupus familiaris; conditions: dog, MDCK-MDR1; method in brief: as §3
[6] = Plasma concentration in Sprague-Dawley rat at 10 mg/kg, po after 1 hr by LC-MS/MS analysis; type: ADME, organism-based; parameters: dose 10 mg/kg, route oral; method in brief: as §2
[7] = Solubility of the compound at pH 7.4; type: physicochemical; conditions: buffer
[8] = Lipophilicity, log D of the compound at pH 7.4; type: physicochemical; conditions: buffer
[9] = Protein binding in human; type: ADME, organism-based; conditions: plasma, read-out: PB (converted)
Cytochrome P450 3A4 = Cytochrome P450 3A4 (Homo sapiens, UniProt P08684); assay: Inhibition of CYP3A4; type: ADME
Cytochrome P450 1A2 = biological target: T2, Cytochrome P450 1A2 (Homo sapiens, UniProt P05177); assay: Inhibition of CYP1A2; type: ADME
T2 sequence (P05177 whole entry): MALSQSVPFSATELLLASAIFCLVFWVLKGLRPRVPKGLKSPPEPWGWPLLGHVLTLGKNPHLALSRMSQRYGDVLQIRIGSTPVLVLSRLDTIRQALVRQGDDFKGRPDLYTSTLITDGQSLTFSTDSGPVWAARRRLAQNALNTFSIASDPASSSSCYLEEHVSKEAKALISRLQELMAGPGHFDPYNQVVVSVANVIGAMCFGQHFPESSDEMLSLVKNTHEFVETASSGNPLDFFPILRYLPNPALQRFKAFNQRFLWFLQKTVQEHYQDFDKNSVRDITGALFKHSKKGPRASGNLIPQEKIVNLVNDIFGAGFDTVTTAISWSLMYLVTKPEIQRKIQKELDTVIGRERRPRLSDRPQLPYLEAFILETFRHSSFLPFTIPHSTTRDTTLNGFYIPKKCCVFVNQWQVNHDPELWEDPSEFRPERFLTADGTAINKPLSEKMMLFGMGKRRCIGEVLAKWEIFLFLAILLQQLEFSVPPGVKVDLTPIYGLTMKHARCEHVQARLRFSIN

Cytochrome P450 2C19 = Cytochrome P450 2C19 (Homo sapiens, UniProt P33261); assay: Inhibition of CYP2C19; type: ADME
Cytochrome P450 2D6 = Cytochrome P450 2D6 (Homo sapiens, UniProt P10635); assay: Inhibition of CYP2D6; type: ADME
[10] = Absolute oral bioavailability in Sprague-Dawley rat at 2 mg/kg after 24 hrs wash out period by HPLC analysis; type: ADME, organism-based; conditions: in vivo
Method in brief: (§4)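 Male Sprague-Dawley rats (200–250 g), jugular and carotid artery cannulated; compound dissolved in 20% beta cyclodextrin, pH adjusted with methane sulfonic acid. Serial blood sampled at 12 time points over 24 h post dose by automated sampler; plasma from centrifugation analysed by HPLC; PK parameters by non-compartmental analysis of plasma concentration–time profile.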

[11] = Clearance in Sprague-Dawley rat blood at 2 mg/kg, po and 1 mg/kg, iv after 24 hrs wash out period by HPLC analysis; type: ADME, organism-based; conditions: whole blood; method in brief: as §4
[12] = Half life in Sprague-Dawley rat plasma at 2 mg/kg, po and 1 mg/kg, iv after 24 hrs wash out period by HPLC analysis; type: ADME, organism-based; method in brief: as §4
[13] = Tmax in Sprague-Dawley rat plasma at 2 mg/kg, po and 1 mg/kg, iv after 24 hrs wash out period by HPLC analysis; type: ADME, organism-based; method in brief: as §4
[14] = Cmax in Sprague-Dawley rat plasma at 2 mg/kg, po and 1 mg/kg, iv after 24 hrs wash out period by HPLC analysis; type: ADME, organism-based; method in brief: as §4
[15] = Volume of distribution at steady state in Sprague-Dawley rat plasma at 2 mg/kg, po and 1 mg/kg, iv after 24 hrs wash out period by HPLC analysis; type: ADME, organism-based; conditions: read-out: Vdss; method in brief: as §4
Rattus norvegicus [16] = assay: Antiobesity activity in cPP-induced feeding in Sprague-Dawley rat model assessed as reduction in food intake at 0.1 to 10 mg/kg, po measured 1 hr post cpp challenge; type: functional, organism-based
Method in brief: (§5)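 Rats pretreated orally at 0.1, 1 or 10 mg/kg (vehicle 20% cyclodextrin) 1 h before intracerebroventricular infusion of Y5-selective peptide agonist cPP, 0.6 nmol in normal saline; food intake recorded, n = 7–14 per group.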

Rattus norvegicus [17] = assay: Antiobesity activity in po dosed cPP-induced feeding Sprague-Dawley rat model assessed as reduction in food intake measured 1 hr post cpp challenge; type: functional; method in brief: as §5
[18] = Drug uptake in cPP-induced feeding Sprague-Dawley rat model brain at 0.1 mg/kg, po after 1 hr; type: ADME, organism-based; parameters: dose 0.1 mg/kg, route oral; conditions: read-out: Drug uptake
Method in brief: (§6)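 Satellite animals from the cPP feeding study dosed orally at 0.1, 1 or 10 mg/kg; plasma (ng/mL) and brain (ng/g) levels measured 1 h after dosing.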

[19] = Plasma concentration in cPP-induced feeding Sprague-Dawley rat model at 0.1 mg/kg, po after 1 hr; type: ADME, organism-based; parameters: dose 0.1 mg/kg, route oral; method in brief: as §6
[20] = Plasma concentration in cPP-induced feeding Sprague-Dawley rat model at 1 mg/kg, po after 1 hr; type: ADME, organism-based; parameters: dose 1 mg/kg, route oral; method in brief: as §6
[21] = Plasma concentration in cPP-induced feeding Sprague-Dawley rat model at 10 mg/kg, po after 1 hr; type: ADME, organism-based; parameters: dose 10 mg/kg, route oral; method in brief: as §6

Chain of Cytochrome P450 2C19 (P33261 whole entry): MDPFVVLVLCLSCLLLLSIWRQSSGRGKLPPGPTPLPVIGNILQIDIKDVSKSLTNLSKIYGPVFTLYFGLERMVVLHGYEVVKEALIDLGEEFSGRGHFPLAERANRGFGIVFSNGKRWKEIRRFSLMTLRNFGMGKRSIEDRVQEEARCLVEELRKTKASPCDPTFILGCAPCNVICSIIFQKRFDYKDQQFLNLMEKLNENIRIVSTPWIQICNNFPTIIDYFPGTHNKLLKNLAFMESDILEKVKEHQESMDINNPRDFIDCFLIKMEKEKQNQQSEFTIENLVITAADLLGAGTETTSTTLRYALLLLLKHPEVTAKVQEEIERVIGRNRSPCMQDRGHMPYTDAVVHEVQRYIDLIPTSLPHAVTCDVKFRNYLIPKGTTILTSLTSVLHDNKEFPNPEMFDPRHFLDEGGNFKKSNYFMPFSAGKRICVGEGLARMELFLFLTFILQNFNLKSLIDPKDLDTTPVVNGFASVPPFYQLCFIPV
Chain of Cytochrome P450 3A4 (P08684 whole entry): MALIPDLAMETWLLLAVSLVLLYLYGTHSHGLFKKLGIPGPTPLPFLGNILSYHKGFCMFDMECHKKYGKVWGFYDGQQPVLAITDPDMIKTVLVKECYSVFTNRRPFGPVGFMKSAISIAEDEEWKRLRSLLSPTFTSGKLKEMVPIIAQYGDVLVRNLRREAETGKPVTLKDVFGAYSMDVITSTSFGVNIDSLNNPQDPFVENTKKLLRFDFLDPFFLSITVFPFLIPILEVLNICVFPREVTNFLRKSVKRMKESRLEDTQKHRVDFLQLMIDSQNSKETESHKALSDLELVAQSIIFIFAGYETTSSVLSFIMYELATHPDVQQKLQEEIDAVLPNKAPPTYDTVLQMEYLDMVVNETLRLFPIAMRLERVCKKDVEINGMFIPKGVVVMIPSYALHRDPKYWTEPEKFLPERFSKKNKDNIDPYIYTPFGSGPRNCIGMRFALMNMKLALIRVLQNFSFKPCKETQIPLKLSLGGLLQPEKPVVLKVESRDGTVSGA
Chain of Cytochrome P450 2D6 (P10635 whole entry): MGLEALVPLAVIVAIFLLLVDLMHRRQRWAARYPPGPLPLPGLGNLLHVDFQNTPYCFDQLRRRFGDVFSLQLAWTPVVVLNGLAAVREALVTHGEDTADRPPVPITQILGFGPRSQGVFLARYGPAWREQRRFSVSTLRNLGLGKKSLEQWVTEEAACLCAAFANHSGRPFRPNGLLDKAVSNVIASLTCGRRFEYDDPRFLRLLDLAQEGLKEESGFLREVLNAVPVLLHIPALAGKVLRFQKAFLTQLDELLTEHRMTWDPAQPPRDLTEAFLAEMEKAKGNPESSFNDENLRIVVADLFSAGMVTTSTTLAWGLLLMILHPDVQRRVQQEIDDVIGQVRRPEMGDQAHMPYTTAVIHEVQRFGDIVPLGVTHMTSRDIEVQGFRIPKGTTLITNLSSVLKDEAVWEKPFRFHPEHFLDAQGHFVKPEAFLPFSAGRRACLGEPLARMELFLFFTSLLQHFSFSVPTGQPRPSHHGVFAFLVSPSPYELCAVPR

Ki [1]: 0.5 nM
CLH (Liver microsomes [2]): 3.6 L/min
CLH (Liver microsomes [3]): 49 mL/min
concentration (Brain): 0.304 µM
concentration (Plasma): 5.61 µM
Papp A→B (MDR [4]): 2.31 ×10⁻⁶ cm/s
Papp B→A (MDR [5]): 60.1 ×10⁻⁶ cm/s
concentration at 1 h [6]: 5.47 µM
solubility [7]: 154 µM (≈ 65.9 µg/mL)
logD [8]: 3
fraction unbound [9]: 0.009
IC50 (Cytochrome P450 3A4): 700 nM
IC50 (Cytochrome P450 1A2): > 40000 nM
IC50 (Cytochrome P450 2C19): > 40000 nM
IC50 (Cytochrome P450 2D6): > 40000 nM
bioavailability [10]: 100%
clearance [11]: 23.3 mL/min/kg
half-life [12]: 4.4 h
Tmax [13]: 0.8 h
Cmax [14]: 700 ng/mL
Vd [15]: 1.9 L/kg
concentration at 1 h [18]: 11 ng/g
concentration at 1 h [19]: 76 ng/mL
concentration at 1 h [20]: 516 ng/mL
concentration at 1 h [21]: 1700 ng/mL
SMILES: CC(C)S(=O)(=O)NC[C@H]1CC[C@H](NC(=O)CN2CCc3cc(Cl)ccc32)CC1
Activity (Rattus norvegicus [16]): Active
Activity (Rattus norvegicus [17]): Dose-dependent effect
minimal effective dose (Rattus norvegicus [17]; read-out: MED): < 0.1 mg/kg
